# According to ChEMBL document CHEMBL1151775, “Inhibition of aquaporin 4 by antiepileptic drugs” (Bioorg Med Chem, 2009):
# What was measured:
# Format in all cases: cell-based
# Oocyte [1] = experiment: Inhibition of human aquaporin 4 M23 isoform expressed in Xenopus laevis oocytes at 20 uM
# How it was run: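 Oocytes injected with 30 nL hAQP4b cRNA (0.1 µg/µL) or water sham, cultured 48 h at 18 C in MBS. Exposure to 20 µM compound (0.1% DMSO) for 2 h, then hypotonic challenge by dilution with buffer-free solution of matching inhibitor/DMSO. Oocyte area imaged each 60 s for 4 min, converted to volume. Osmotic permeability-based percent inhibition versus blank and sham; single-tail ANOVA, P < 0.05.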
# Oocyte [2] = experiment: (§1) Inhibition of human aquaporin 4 M23 isoform expressed in Xenopus laevis oocytes
# How it was run: (§2)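 hAQP4b cRNA (0.1 µg/µL, 30 nL) or water (sham) injected into oocytes, kept 48 h at 18 C in MBS. Oocytes preincubated 2 h with ligand at 0.1, 1, 5, 10, 20 or 100 µM, 0.1% DMSO final, then diluted with buffer-free hypotonic solution. Swelling imaged every 60 s up to 4 min; n = 5 oocytes. Percent inhibition relative to blank and sham Pf fit sigmoidally for apparent IC50.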
# [3] = as §1; details: oocyte; how it was run: as §2
SMILES,inhibition (Oocyte [1]),Imax (Oocyte [2]),IC50 [3]
CCCC(CCC)C(=O)O,40%,–,–
NC(=O)N1c2ccccc2C2OC2c2ccccc21 (stereo not drawn),40%,–,–
NC(=O)N1c2ccccc2CC(=O)c2ccccc21,33%,–,–
CC(=O)Nc1nnc(S(N)(=O)=O)s1 [ACETAZOLAMIDE],78%,86%,0.86 µM
Nc1nnc(-c2cccc(Cl)c2Cl)c(N)n1 [LAMOTRIGINE],54%,64%,8.1 µM
O=C1NC(=O)C(c2ccccc2)(c2ccccc2)N1 [PHENYTOIN],58%,60%,9.8 µM
CC1(C)O[C@@H]2[C@@H](CO[C@@]3(COS(N)(=O)=O)OC(C)(C)O[C@@H]23)O1 [TOPIRAMATE],67%,75%,10 µM
NS(=O)(=O)Cc1noc2ccccc12 [ZONISAMIDE],48%,48%,3.3 µM
